# Source: PubChem BioAssay (several laboratories)
# PGE2 EP2 inh: blocks the human prostaglandin E2 receptor EP2 | P43116 | C6 glioma cells expressing human EP2, cAMP TR-FRET; cells stimulated with saturating PGE2 | inhibition, % at 25 µM | actives 0.52% (n = 260,000) | AID 1422;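 active means percent inhibition above 40 after rounding to a whole number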;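 further: rat C6 glioma host cells with rolipram phosphodiesterase inhibitor present; the protocol text gives 20 µM as final concentration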
# Target sequence (P43116 whole entry, looked up): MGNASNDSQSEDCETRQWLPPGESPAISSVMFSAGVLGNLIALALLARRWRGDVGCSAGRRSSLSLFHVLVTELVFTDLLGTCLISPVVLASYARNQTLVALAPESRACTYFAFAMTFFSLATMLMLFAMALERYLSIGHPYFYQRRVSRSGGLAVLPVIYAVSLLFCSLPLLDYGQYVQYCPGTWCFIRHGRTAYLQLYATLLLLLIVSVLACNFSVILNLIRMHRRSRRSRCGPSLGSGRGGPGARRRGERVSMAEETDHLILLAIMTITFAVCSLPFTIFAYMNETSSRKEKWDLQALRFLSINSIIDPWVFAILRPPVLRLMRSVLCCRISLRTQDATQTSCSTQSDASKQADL
# Hsp70 act: switches on Hsp70 transcription; HeLa Hsp70 promoter luciferase reporter, luminescence; scaled: vehicle 0, proteasome-inhibitor control 100%; activation, % at 10 µM; actives 0.04% (n = 200,000); AID 1203;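 active means activation above the mean across all tested compounds plus 3 SD, cutoff set per campaign, cut at about 5.5% in these data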;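 further: 100% = MG132 at 30 µM as the positive control and 0% = DMSO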
# EP2 modulator: EP2 receptor (human) modulation; AID 940; EP2-expressing cells, cAMP HTRF FRET, PGE2 co-stimulation; P43116; actives 0.83% (n = 260,000); induction, % at 25 µM;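 active means compounds whose cAMP rise, as percent of the full-agonist control response, exceeds 60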;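 further: rat C6 glioma line stably carrying human EP2 under a CMV promoter; the protocol text gives 20 µM as final concentration; 100% = response of wells given 1 µM PGE2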
# Dynein transport: dynein cargo transport inhibition | 3617.4 mouse cells, GR-EGFP nuclear translocation imaging; test concentration mostly 20 µM; stimulated with dexamethasone, 1 µM; active compounds read low | actives 0.47% (n = 220,000) | z-score, hits read low | AID 1381;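 active means plate z-score of nuclear minus cytoplasmic receptor signal below a set negative limit, without overly bright fluorescence or cell loss, cut at about -3.5 in these data, passing the limit was not always enough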;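 further: z-score of nuclear minus cytoplasmic ring GR-EGFP intensity difference per well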
#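 Buffer or medium: tet-free, stripped-serum medium; reagent: dexamethasone at 1.0 µM final, 30 min; incubation: 48 h induction, 1 h compound, 30 min dex at 37 °C; measured by: formaldehyde fixation, Hoechst nuclear stain, 10x automated fluorescence imaging; read-out: nuclear-to-cytoplasmic GR-EGFP distribution per well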
# The depositor's hits bear a star; nt = no result shown; ! = not confirmed by another sample. Most compounds without a hit are left out; they make up all but 1.7% or so of the library.
SMILES,PGE2 EP2 inh,Hsp70 act,EP2 modulator,Dynein transport
COc1ccccc1N1C(=O)CC(Sc2nccc(C)n2)C1=O (configuration not stated),7.8,-0.1,12.1,-0.524
Nc1ccc(N=Nc2ccc(-c3ccc(O)cc3)cc2)c2ccc(S(=O)(=O)O)cc12,49.1*,nt,-21.7,nt
Cc1nn(CC(=O)NC2CCCC2)c(=O)c2cc3occc3n12,4.7,nt,-17.3,nt
O=c1cc(-c2ccccc2)oc2ccc(O)cc12,9.3,nt,-6.0,0.977
Cc1cc2cc(C)c(SCC(=O)NCc3ccc4c(c3)OCO4)nc2cc1C,22.0,nt,84.5*,nt
CCOC(=O)c1sc(NC(=O)CSc2nnc3c(C)cc4ccccc4n23)nc1C,7.4,nt,22.2,nt
CC(Nc1nc(-c2ccccc2O)nc2ccccc12)c1ccccc1 (configuration not stated),5.7,nt,69.9*,-0.245
C=C(C)Cn1c(COc2ccccc2)nc2ccccc21,10.9,nt,68.9*,nt
COc1ccc(N(C(=O)Cc2cccs2)C(C(=O)NC2CCCCC2)c2cccn2C)cc1OC (configuration not stated),11.0,-0.2,50.2,0.55
Cc1cn(-c2ccccc2)c(C)c1/C=C1\SC(=S)NC1=O,16.6,nt,-77.1,nt
Cc1cccc(NC(=O)CSc2nc3sc4c(c3c(=O)[nH]2)CCCC4)c1C,45.2*,nt,-13.2,nt
CC1(c2ccccc2NC(=O)c2cccs2)CC1,9.9,nt,64.9*,nt
CCOC(=O)C1=C(c2ccccc2)NC(SCC(=O)NC2CCCCC2)=C(C#N)C1c1ccco1 (configuration not stated),71.4*,0.3,27.1,-0.202
CC1(C)Cc2c(sc3c2c(=N)n(Cc2ccco2)c(=O)n3Cc2ccccc2)CO1,5.1,0.2,59.2,-0.392
O=C1COc2ccc(N3C(=O)C=CC3=O)cc2N1,45.6*,-0.2,-34.1,-4.02*
COc1ccc(/C(O)=C2/C(=O)C(=O)NC2c2ccc(F)cc2)cc1OC (configuration not stated),12.7,nt,70.0*,nt
CCOC(=O)c1c(NC(=O)c2ccco2)sc2c1CCCC2,11.2,-0.3,19.8,-0.937
CCOC(=O)Cn1nnnc1CN(Cc1cc2ccc(C)cc2[nH]c1=O)C1CCCCC1,9.3,nt,36.3,nt
O=C1C(SCCO)=C(SCCO)C(=O)c2ccccc21,43.0*,nt,-60.4,nt
CC(C)Sc1nc2ncnc(N)c2[nH]1,1.0,-0.4,-26.9,0.962
CC(NC(=O)CC(c1ccccc1)c1cc(Cl)ccc1O)c1ccccc1 (configuration not stated),4.8,-0.4,-43.6,0.931
Oc1ccc(-c2nc3cnccn3c2NCCc2ccccc2)cc1O,nt,nt,-89.7,nt
CC(C)c1nc2sc3c(=O)[nH]cnc3c2c2c1CCC2,6.2,0.0,54.4,3.11
COC(=O)c1ccc(NC(=O)c2ccc(N(C)S(C)(=O)=O)cc2)cc1,113.0*,-0.6,-6.2,0.00687
Cc1ccccc1CN1C2=NCCN2C(=O)C2=C1CCN(Cc1ccccc1)C2,48.5*,nt,15.2,nt
SMILES,PGE2 EP2 inh,Hsp70 act,EP2 modulator,Dynein transport
CCSc1n[nH]c2nc3c(c(=O)n12)C1(CCCC1)Cc1ccccc1-3,13.5,-0.2,-1.4,-0.623
CC(C)(C)c1ccc(S(=O)(=O)NCCN2CCOCC2)cc1,10.1,nt,8.8,nt
CC(=O)N(c1nc(CCl)cs1)c1ccc(C)cc1C,10.2,-0.3,61.9*,-0.673
COc1ccc(-c2cc(C(F)(F)F)nc(SCC(=O)Nc3cccc(C(C)=O)c3)n2)cc1OC,12.8,nt,-18.5,nt
CCNC(=S)/N=C(/Nc1ccccc1)Nc1nc(C)cc(C)n1,7.1,nt,69.8*,0.237
COc1cc(NS(=O)(=O)c2ccc(C)cc2)ccc1-n1cnnn1,152.5*,0.0,21.1,-0.64
N#CC[N+]1(Cc2ccccn2)CCCC1,41.7*,nt,8.2,nt
Cn1c(C(=O)N(Cc2ccccc2)Cc2cccs2)cc2sccc21,3.3,-0.4,64.8*!,-0.473
CC(C)COP(=O)(OCC(C)C)C(Nc1ccccc1)c1ccccc1 (configuration not stated),3.3,nt,70.4*,-0.542
CN(C)C[C@@H](O)c1ccc(Cl)c2ccccc12,46.9*,nt,-25.9,nt
O=C(CSc1nnc(-c2ccccc2)o1)N(C1CCCCC1)C1CCCCC1,15.9,nt,76.3*,nt
CCCc1nc2sc3c(=O)[nH]cnc3c2c2c1CCCC2,7.3,nt,71.7*,0.192
CCOC(=O)c1ccc(N2C(=O)C=CC2=O)cc1,110.8*,-0.1,-38.5,0.0303
CCN(CC)CC[n+]1ccc2c(C)c3[nH]c4ccc(O)cc4c3c(C)c2c1,43.6*,nt,7.2,nt
Cc1cccc2cc(C#N)c(SCC(=O)N3CC(=O)Nc4ccccc43)nc12,19.1,1.2,5.1,-0.179
COc1ccc2[nH]c3c(C)c4ccncc4c(C)c3c2c1,87.4*,nt,-45.8,0.336
COc1cc(C(=O)NCCc2c[nH]c3ccccc23)ccc1OCc1c(C)noc1C,88.4*,-0.2,-103.0,0.537
CN1CCC[C@H](C(=O)OCC(=O)[C@]2(O)CC[C@@H]3[C@H]4CCC5=CC(=O)CC[C@@]5(C)[C@@H]4[C@@H](O)C[C@]32C)C1,52.8*,nt,10.3,nt
N=c1sc2ccccc2n1CCS (tested in a mixture with another compound),57.4*,nt,-26.5,nt
CN1CC=C(/C=C/c2ccc(Sc3ncccn3)o2)CC1,3.4,nt,-52.0,nt
CCC(c1nnnn1C(C)(C)CC)N(Cc1ccc(C)cc1)Cc1cc2c(C)ccc(C)c2[nH]c1=O (configuration not stated),12.0,nt,50.8,nt
Cc1nn(CCC(=O)Nc2cccc(C(=O)N3CCCCC3)c2)c(C)c1C,6.5,nt,16.2,nt
C=CCn1c(SCC(=O)NC2CCCCC2)nnc1-c1ccncc1,10.2,nt,-11.3,nt
CCOC(=O)c1c(NC(=O)COc2cccc3c2CCN(CC)C3=O)sc2c1CCC2,10.6,-0.6,63.7*,0.292
N#Cc1cc(-c2ccccc2)oc1/N=C/c1ccccc1O,16.0,0.0,-13.8,3.74
SMILES,PGE2 EP2 inh,Hsp70 act,EP2 modulator,Dynein transport
CN(C)CCCc1c2ccccc2nc2ccc(Cl)cc12,57.5*,nt,2.3,nt
Cc1cc(C)c(S(=O)(=O)c2ccccc2C)c(SCC(C)C)n1,18.2,0.0,48.0,-0.895
CC1(C)CC(n2c(=S)[nH]c3ccccc3c2=O)CCO1 (configuration not stated),nt,-0.3,-16.6,-1.12
CCSc1nc2ccccc2c(=O)n1C1CCOC(C)(C)C1 (configuration not stated),8.0,-0.3,61.1*,-0.684
COc1ccc(-n2nnnc2SCC(=O)Nc2cccc(Cl)c2)cc1,7.7,nt,-101.1,nt
CCC(=O)Nc1sc2c(c1C#N)CCCCC2,13.4,0.3,62.1*,-0.901
C/C(=N\NC(=S)NCc1ccccc1)c1ccccc1F,3.0,0.2,64.4*,-0.741
Nc1nc2c(C(=O)NCc3cccs3)nnn2c2cccc(Cl)c12,48.9*,nt,1.4,nt
Cn1c(=O)c2c(SCc3ccccc3)nc(C3CC3)nc2n(C)c1=O,4.6,nt,73.5*,0.933
